Test results from ChEMBL document CHEMBL1156469 (2007).
The source made the active and inactive calls. The calls are words filed in the database; no cut-off is given here.

What was measured:
[1] = system: Osteoblast; assay: Reversal of increase in ER.DNA complex in rat primary osteoblast cells transfected with dominant-negative mutant Src expression vector at 1 uM by RT-PCR; assay type: functional, cell-based
[2] = system: MDA-MB-231; assay: Reduction in anchorage-independent colony formation of human MDA-MB-231 cells at 1 uM by soft agar colony forming assay; assay type: functional, cell-based
Method in brief: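 Seeded in 0.35% noble agar in DMEM/10% FBS over a 0.7% agar bed. Colonies of at least 50 μm counted after 3 weeks under a dissecting microscope, six replicates per treatment. Three separate experiments.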

[3] = target: Proto-oncogene tyrosine-protein kinase Src (Mus musculus) (UniProt P05480); assay: Increase in Src kinase phosphorylation in mouse MC3T3-E1 cells at 1 uM; assay type: cell-based
Method in brief: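 MC3T3-E1 cells, with or without DN-Src vector (3 μg) or PP2 (10 μm), treated ± 1 μm; Src phosphorylation by Western blot; three independent experiments.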

[4] = target: Alkaline phosphatase, germ cell type (Homo sapiens) (UniProt P10696); assay: Increase in ALP activity in human MG63 cells at 0.1 to 10 uM after 7 days; assay type: cell-based; details: MG-63
[5] = system: MG-63; assay: Increase in proliferation of human MG63 cells at 0.1 to 10 uM after 24 hr by flow cytometry; assay type: functional, cell-based
[6] = system: Osteoblast; assay: Increase in bone morphogenetic protein 2 gene expression in rat primary osteoblast cells assessed as expression ratio of treated to untreated control by microarray analysis; assay type: functional
Method in brief: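 GEArray Q series Mouse Osteogenesis cDNA array profiling osteogenic-differentiation genes in treated versus vehicle-treated primary osteoblasts.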

[7] = system: Osteoblast; assay: Effect on fibroblast growth factor 2 gene expression in rat primary osteoblast cells assessed as expression ratio of treated to untreated control by microarray analysis; assay type: functional
[8] = system: Osteoblast; assay: Effect on runt related transcription factor 2 gene expression in rat primary osteoblast cells assessed as expression ratio of treated to untreated control by microarray analysis; assay type: functional
Method in brief: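 Resveratrol-treated and vehicle-treated primary osteoblasts were profiled on a mouse osteogenesis-focused cDNA array (GEArray Q series) built to track gene expression during osteogenic differentiation. Each gene's signal in treated cells was expressed as a ratio to untreated control.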

Chain of Alkaline phosphatase, germ cell type (Homo sapiens) (P10696 20-503 limits assumed): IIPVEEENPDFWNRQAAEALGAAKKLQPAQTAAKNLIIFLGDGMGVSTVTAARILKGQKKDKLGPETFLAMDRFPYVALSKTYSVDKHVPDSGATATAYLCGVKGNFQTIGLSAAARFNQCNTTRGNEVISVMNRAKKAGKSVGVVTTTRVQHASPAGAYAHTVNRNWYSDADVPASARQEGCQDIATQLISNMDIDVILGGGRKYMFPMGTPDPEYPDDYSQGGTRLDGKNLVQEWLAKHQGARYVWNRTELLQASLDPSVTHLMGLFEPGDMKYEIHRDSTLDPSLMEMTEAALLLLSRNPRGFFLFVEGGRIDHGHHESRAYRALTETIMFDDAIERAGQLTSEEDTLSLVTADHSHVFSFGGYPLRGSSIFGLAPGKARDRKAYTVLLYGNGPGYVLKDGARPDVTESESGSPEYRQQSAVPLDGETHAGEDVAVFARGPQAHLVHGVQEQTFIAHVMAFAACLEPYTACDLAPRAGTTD
Chain of Proto-oncogene tyrosine-protein kinase Src (Mus musculus) (P05480 2-535 limits assumed): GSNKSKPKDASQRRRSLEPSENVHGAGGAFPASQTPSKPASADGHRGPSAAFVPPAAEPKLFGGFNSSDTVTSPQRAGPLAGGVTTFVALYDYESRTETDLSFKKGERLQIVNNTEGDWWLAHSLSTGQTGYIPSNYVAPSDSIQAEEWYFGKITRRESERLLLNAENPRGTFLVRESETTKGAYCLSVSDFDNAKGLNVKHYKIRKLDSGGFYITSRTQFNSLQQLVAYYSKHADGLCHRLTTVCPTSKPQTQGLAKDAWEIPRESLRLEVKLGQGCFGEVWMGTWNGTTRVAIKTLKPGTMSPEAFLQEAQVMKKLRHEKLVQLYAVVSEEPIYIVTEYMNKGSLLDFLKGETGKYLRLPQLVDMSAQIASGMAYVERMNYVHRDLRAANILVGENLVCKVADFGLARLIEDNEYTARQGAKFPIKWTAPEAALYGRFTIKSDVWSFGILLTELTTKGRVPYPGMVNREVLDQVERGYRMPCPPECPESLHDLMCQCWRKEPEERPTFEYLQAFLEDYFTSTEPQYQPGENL

- Activity [3]: Active
- Activity [4]: Active
SMILES: Oc1ccc(/C=C/c2cc(O)cc(O)c2)cc1 [RESVERATROL]
- Activity [1]: Active
- Activity [2]: Active
- Activity [5]: Active
- Ratio [6]: 12.75
- Ratio [7]: 2.76
- Ratio [8]: 3.26
